Laboratory results published in ChEMBL document CHEMBL4145530, “Design, synthesis and pharmacological evaluation of N-benzyl-piperidinyl-aryl-acylhydrazone derivatives as donepezil hybrids: Discovery of novel multi-target anti-alzheimer prototype drug candidates” (Eur J Med Chem, 2018).
Active and inactive are the calls of the source. No cut-off for these calls is given here.

Assays:
HepG2 = assay: Genotoxicity in human HepG2 cells assessed as induction of DNA damage by measuring comet tail moment at 20 to 40 uM by alkaline comet assay; format: toxicity, cell-based; conditions: hepg2, 40 µM
How it was run: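 HepG2 cells were exposed 6 h to 20 or 40 µM, then trypsinised; viability was checked by trypan blue. Cells were embedded in low-melting agarose and lysed at 4 °C, pH 10, for 24 h. DNA was unwound 20 min in pH 13 buffer, then electrophoresed 25 V/300 mA for 25 min, neutralised and stained with SYBR Green. Tail moment was scored on 50 nuclei per slide in triplicate slides; 3 independent experiments. Doxorubicin and UV light served as positive controls.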

Mus musculus [1] = assay: Antinociceptive activity in formalin-induced Swiss mouse model of hyperalgesia assessed as time spent licking the injected paw in last phase at […], po pretreated for 1 hr followed by formalin injection and measured at 20 to 30 mins (reference value: 135.8 +/- 10.7 secs); format: functional
Acetylcholinesterase [2] = molecular target: T1, Acetylcholinesterase (Electrophorus electricus, UniProt O42275); assay: (§1) Inhibition of electric eel AChE using acetylthiocholine iodide as substrate preincubated for 10 mins followed by substrate addition by Ellman's method
[3] = molecular target: Acetylcholinesterase (Electrophorus electricus) (UniProt O42275); assay: as §1
Mus musculus [4] = assay: (§2) Proinflammatory activity in C57Bl/6 mouse model of amyloid beta (1 to 42) oligomer-induced neuroinflammation assessed as induction of microgliosis in CA1 region of contralateral hippocampus at 100 mg/kg, ip pretreated for 1.5 hrs followed by amyloid beta (1 to 42) oligomer addition and measured after 7 days by Iba-1 staining based assay; format: organism-based; conditions: in vivo, 168 h
How it was run: (§3)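 Male C57Bl/6 mice (25–30 g) got 100 mg/kg i.p. or vehicle 1.5 h before a unilateral right-hippocampal injection of Aβ1-42 oligomers (400 pmol/0.5 µL) or PBS. The oligomers were made by diluting the DMSO stock into PBS at 40 µM and holding at 4 °C for 48 h. After 7 days, brain sections were stained for Iba-1 (antigen retrieval, fluorescent secondary) and five CA1 images per hippocampus were taken; pixel density was read, n=10.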

[5] = molecular target: Acetylcholinesterase (Electrophorus electricus) (UniProt O42275); assay: Inhibition of electric eel AChE at 100 uM using acetylthiocholine iodide as substrate preincubated for 10 mins followed by substrate addition by Ellman's method relative to control
PBMC = assay: cells; format: ADME, cell-based; conditions: Homo sapiens, 6 h
SH-SY5Y = assay: Neuroprotection in human SH-SY5Y cells assessed as inhibition of amyloid beta (1 to 42) oligomer-induced neuronal death at 10 uM after 24 hrs by propidium iodide staining based fluorescence microscopic method; format: functional, cell-based
How it was run: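 After plating at 5×10^3 cells/well and growing 24 h, SH-SY5Y cells were co-exposed to compound and Aβ1-42 oligomers (10 µM) for 24 h at 37 °C. Cells were stained with propidium iodide in PBS for 10 min. Dead cells were counted by fluorescence microscopy in four fields of 50–100 cells and expressed as PI-positive/total × 100. Three independent experiments.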

Mus musculus [6] = assay: Inhibition of serum COX2 level in Swiss mouse model of carragenan-induced paw edema at 100 mM/kg, po pretreated for 1 hr followed by carrageenan treatment measured after 3 hrs by ELISA; format: functional
How it was run: (§4)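 Swiss mice (n=8) received compound (100 mM/kg) or vehicle orally 1 h before intraplantar carrageenan; indomethacin was the positive control. Three hours later, blood was drawn from the heart under chloral hydrate anaesthesia and serum was collected. COX-1 and COX-2 protein was measured by sandwich ELISA read at 450 nm and expressed as percent COX level.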

Mus musculus [7] = assay: Antinociceptive activity in formalin-induced Swiss mouse model of hyperalgesia assessed as time spent licking the injected paw in early phase at 100 mM/kg, po pretreated for 1 hr followed by formalin injection and measured up to 5 mins (reference value: 74 +/- 7.7 secs); format: functional
Mus musculus [8] = assay: Inhibition of serum COX1 level in Swiss mouse model of carragenan-induced paw edema at 100 mM/kg, po pretreated for 1 hr followed by carrageenan treatment measured after 3 hrs by ELISA; format: functional; how it was run: as §4
THP-1 = assay: Anti-inflammatory activity in human THP1 cells assessed as inhibition of LPS-induced TNFalpha production at 10 uM after 24 hrs by ELISA relative to control; format: functional; conditions: THP-1, 24 h
How it was run: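 Human monocytic THP-1 cells (5×10^5 cells/mL) were given LPS 1 µg/mL with or without compound at 10 µM for 24 h. Cells were spun out at 500 × g and the medium kept at −80 °C. Secreted IL-1β and TNFα were measured with high-sensitivity ELISA. Three independent experiments.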

Mus musculus [9] = assay: Anti-inflammatory activity in po dosed Swiss mouse assessed as reduction in carrageenan-induced paw edema pretreated for 1 hr followed by carrageenan injection and measured after 1 to 5 hrs by plethysmometric method; format: functional; conditions: read-out: ID50 (the source's name)
How it was run: (§5)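 Male Swiss mice (22–28 g) were fasted overnight and dosed orally with vehicle (2% DMSO in sterile saline), compound or indomethacin 1 h before intraplantar carrageenan. Groups (n=10) were matched on basal paw volume. Right hind paw volume was read by plethysmometer at 1, 3 and 5 h and expressed as change from basal.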

[10] = Cytotoxicity against human HepG2 cells assessed as cell viability at 20 to 40 uM after 6 hrs by trypan blue exclusion assay relative to control; format: cell-based; conditions: read-out: Activity
[11] = Selectivity ratio of compound effect for inhibition of human COX2 to compound effect for inhibition of ovine COX1
How it was run: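 COX-1 or COX-2 with heme was preincubated 120 min with compound (10 µM) in assay buffer. Arachidonic acid and a chemiluminescent substrate were then added at room temperature and peroxidative activity was read for 5 s; ibuprofen was the reference. Selectivity index was taken as the ratio of maximum COX-2 inhibition to COX-1 inhibition. Two independent experiments.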

Mus musculus [12] = assay: Anti-inflammatory activity in Swiss mouse assessed as reduction in carrageenan-induced paw edema by measuring paw volume […] po pretreated for 1 hr followed by carrageenan injection and measured after 1 to 5 hrs by plethysmometric method (reference value: 67.73 +/- 4.2 uL); format: functional; how it was run: as §5
Acetylcholinesterase [13] = molecular target: T1, Acetylcholinesterase; assay: Non-competitive inhibition of electric eel AChE using acetylthiocholine iodide as substrate preincubated for 10 mins followed by substrate addition by Ellman's method
How it was run: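 Substrate-competition kinetics with E. electricus AChE by Ellman's method: 10 min enzyme–DTNB–compound preincubation in 0.1 M phosphate, pH 7.4, then acetylthiocholine; A412 was read every 12 s for 5 min at rt. Three independent data sets, each in triplicate, were averaged and fitted to a simple noncompetitive model. That model was compared with mixed linear inhibition by AICc probability ratio.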

Mus musculus [14] = assay: as §2, with “Anti-inflammatory” for “Proinflammatory”, “inhibition” for “induction”, “ipsilateral” for “contralateral”; format: functional, organism-based; how it was run: as §3
Mus musculus [15] = assay: as §2, with “Toxicity” for “Proinflammatory activity”, “neurodegeneration” for “microgliosis”, “Fluoro-Jade C” for “Iba-1”, “based fluorescence microscopic” for “based”; format: organism-based; conditions: in vivo, 168 h
How it was run: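 C57Bl/6 male mice were dosed i.p. at 100 mg/kg 1.5 h before stereotactic right intrahippocampal Aβ1-42 oligomer injection (400 pmol/0.5 µL), with PBS as control. After 7 days, hippocampal sections were stained with Fluoro-Jade C (0.0001%) after NaOH/ethanol and permanganate steps. Five CA1 images per hippocampus were imaged under fluorescence and pixel intensity quantified, n=10.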

T1 sequence (O42275 whole entry): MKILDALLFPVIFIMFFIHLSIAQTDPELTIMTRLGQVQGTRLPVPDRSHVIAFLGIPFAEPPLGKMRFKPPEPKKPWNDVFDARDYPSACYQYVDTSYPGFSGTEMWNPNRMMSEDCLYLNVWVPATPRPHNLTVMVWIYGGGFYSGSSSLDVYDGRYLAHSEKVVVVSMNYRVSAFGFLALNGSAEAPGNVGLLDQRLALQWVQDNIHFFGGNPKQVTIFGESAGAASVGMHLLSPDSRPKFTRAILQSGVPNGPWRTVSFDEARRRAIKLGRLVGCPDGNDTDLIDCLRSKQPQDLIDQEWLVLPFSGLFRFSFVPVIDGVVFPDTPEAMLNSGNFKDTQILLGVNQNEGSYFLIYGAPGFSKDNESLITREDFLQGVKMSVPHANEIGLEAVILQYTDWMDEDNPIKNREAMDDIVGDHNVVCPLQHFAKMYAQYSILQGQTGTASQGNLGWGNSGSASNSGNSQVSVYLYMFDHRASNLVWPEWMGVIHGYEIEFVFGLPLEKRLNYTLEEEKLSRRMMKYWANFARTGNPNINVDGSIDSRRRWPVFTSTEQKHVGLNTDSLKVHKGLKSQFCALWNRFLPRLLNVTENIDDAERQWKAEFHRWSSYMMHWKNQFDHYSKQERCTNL
Chain of Acetylcholinesterase (Electrophorus electricus) (O42275 24-633 limits assumed): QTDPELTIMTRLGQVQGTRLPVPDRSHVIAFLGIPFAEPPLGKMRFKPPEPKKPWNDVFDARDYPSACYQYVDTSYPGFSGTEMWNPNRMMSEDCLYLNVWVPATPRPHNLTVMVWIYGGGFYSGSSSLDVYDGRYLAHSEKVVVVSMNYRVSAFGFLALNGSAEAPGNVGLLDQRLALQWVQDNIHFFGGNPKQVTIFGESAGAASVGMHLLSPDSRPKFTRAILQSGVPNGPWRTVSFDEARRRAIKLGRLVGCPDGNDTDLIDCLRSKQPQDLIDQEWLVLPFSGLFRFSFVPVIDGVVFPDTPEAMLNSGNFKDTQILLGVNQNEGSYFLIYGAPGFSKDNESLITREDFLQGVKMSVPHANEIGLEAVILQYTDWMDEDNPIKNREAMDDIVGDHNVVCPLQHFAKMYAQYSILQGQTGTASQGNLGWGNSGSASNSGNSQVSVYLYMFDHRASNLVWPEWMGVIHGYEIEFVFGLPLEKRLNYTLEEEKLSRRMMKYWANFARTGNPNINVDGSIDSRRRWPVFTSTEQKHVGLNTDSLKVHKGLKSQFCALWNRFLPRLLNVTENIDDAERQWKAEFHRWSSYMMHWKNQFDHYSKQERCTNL

Structure (SMILES) | Activity (HepG2) | Time (Mus musculus [1]) [s] | IC50 (Acetylcholinesterase [2]) [µM] | inhibition [3] | Activity (Mus musculus [4]) | inhibition [5] [%] | IC50 (PBMC) [µM] | inhibition (SH-SY5Y) | inhibition (INH) (Mus musculus [6]) [%] | Time (Mus musculus [7]) [s] | inhibition (INH) (Mus musculus [8]) [%] | inhibition at 10 µM (THP-1) [%] | ED50 (Mus musculus [9]) [µmol/kg] | viability at 6 h, 40 µM [10] [%] | Selectivity ratio [11] | Activity (Mus musculus [12]) [µL] | Ki (Acetylcholinesterase [13]) [µM] | inhibition (Mus musculus [14]) | Activity (Mus musculus [15])
O=C(N/N=C/c1ccc(F)cc1)c1ccc(CN2CCCC(O)C2)cc1 (stereo not drawn) | Non-Toxic | 24.17 | 8.65 | Dose-dependent effect | Non-Toxic | > 60 | > 100 | Active | 25 | 18.86 | 34 | 69 | 4.66 | > 90 | 0.83 | 20 | 13.4 | Active | Toxic
O=C(N/N=C/c1ccc(Cl)cc1)c1ccc(CN2CCCC(O)C2)cc1 (stereo not drawn) | Non-Toxic | 62.88 | 25.4 | Dose-dependent effect | Non-Toxic | > 60 | > 100 | Active | 42 | 14 | 27 | 98 | 8.76 | > 90 | 1.27 | 17.14 | 7.76 | Active | Non-Toxic
